Results from ChEMBL document CHEMBL4261600 (Eur J Med Chem, 2018).
Calls of active or inactive are those of the source.

How the values were obtained:
[1] = molecular target: Death-associated protein kinase 2 (Homo sapiens) (UniProt Q9UIK4); assay: Binding affinity to wild-type human full length DAPK2 (M1 to S370 residues) expressed in bacterial expression system assessed as remaining unbound target protein level at 1000 nM by Kinomescan method relative to control
Procedure, shortened: (§1)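 KINOMEscan competition binding profile across a panel of 468 kinases and mutants, with the inhibitor tested at a single concentration of 1 μM. Binding is reported as percent of control, meaning signal relative to a DMSO control.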

[2] = molecular target: Cyclin-dependent kinase-like 5 (Homo sapiens) (UniProt O76039); assay: Binding affinity to wild-type human partial length CDKL5 (M1 to S337 residues) expressed in mammalian expression system assessed as remaining unbound target protein level at 1000 nM by Kinomescan method relative to control; procedure, shortened: as §1
Cyclin-dependent kinase-like 5 (Homo sapiens), sequence (O76039 whole entry, the tested form may be a part): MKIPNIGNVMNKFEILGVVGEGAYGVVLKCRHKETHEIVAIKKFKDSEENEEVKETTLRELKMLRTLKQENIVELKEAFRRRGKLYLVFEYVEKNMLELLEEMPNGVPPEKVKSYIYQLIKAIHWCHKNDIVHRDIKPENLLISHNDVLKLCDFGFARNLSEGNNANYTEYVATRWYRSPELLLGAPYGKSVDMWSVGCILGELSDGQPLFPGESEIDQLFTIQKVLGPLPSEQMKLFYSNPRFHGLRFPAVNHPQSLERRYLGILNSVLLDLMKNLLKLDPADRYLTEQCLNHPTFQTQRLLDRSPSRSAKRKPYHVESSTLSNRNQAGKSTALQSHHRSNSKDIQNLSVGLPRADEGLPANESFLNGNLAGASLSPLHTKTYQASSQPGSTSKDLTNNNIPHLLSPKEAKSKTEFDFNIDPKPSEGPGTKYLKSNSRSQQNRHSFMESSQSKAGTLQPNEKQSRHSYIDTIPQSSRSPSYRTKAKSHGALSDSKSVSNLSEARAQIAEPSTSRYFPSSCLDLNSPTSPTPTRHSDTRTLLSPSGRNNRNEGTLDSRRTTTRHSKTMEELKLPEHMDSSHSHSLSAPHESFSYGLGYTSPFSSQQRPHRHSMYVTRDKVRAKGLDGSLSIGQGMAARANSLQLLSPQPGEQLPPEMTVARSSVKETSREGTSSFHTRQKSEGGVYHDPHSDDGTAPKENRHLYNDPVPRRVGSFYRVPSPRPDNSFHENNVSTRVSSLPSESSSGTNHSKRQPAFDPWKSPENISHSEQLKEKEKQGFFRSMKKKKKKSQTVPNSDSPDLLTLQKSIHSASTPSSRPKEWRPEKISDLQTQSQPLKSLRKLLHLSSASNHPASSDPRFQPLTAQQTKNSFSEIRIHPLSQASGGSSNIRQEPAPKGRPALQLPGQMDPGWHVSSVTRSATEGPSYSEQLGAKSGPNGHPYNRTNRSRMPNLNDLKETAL

[3] = molecular target: Mitogen-activated protein kinase kinase kinase 6 (Homo sapiens) (UniProt O95382); assay: Binding affinity to wild-type human partial length ASK2 (M278 to R972 residues) expressed in mammalian expression system assessed as remaining unbound target protein level at 1000 nM by Kinomescan method relative to control; procedure, shortened: as §1
Mitogen-activated protein kinase kinase kinase 6 (Homo sapiens), sequence (O95382 whole entry, the tested form may be a part): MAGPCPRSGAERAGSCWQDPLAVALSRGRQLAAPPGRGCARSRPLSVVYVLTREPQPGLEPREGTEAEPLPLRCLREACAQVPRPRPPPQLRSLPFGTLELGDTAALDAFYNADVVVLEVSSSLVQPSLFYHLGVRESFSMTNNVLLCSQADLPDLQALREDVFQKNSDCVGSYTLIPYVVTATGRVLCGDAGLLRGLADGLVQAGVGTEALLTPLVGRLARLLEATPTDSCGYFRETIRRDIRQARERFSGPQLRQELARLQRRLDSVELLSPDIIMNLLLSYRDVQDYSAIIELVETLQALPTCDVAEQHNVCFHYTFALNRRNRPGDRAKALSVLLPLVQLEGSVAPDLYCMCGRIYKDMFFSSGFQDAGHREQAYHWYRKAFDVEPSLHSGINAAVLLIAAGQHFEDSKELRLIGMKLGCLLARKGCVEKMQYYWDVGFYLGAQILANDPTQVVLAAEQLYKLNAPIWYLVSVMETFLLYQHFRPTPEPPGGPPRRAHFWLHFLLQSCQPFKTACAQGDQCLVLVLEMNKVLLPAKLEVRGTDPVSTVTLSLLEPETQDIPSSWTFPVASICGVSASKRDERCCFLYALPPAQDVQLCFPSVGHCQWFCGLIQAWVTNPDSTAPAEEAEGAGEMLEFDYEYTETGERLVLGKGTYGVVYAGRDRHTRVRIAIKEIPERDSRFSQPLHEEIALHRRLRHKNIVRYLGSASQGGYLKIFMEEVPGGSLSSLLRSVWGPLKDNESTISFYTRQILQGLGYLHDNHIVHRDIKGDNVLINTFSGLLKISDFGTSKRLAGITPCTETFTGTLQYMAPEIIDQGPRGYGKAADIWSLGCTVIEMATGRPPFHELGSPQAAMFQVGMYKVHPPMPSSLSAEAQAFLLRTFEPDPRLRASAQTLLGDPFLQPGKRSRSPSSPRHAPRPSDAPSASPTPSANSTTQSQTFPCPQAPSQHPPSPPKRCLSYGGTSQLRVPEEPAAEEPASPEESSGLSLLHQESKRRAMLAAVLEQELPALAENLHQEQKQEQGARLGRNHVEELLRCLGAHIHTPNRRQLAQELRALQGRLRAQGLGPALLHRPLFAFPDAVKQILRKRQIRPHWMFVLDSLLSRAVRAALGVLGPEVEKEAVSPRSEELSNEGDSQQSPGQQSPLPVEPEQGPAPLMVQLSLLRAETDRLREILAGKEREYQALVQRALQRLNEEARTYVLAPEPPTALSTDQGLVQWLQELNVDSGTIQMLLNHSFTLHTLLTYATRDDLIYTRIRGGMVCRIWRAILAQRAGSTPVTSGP

[4] = molecular target: Wee1-like protein kinase 2 (Homo sapiens) (UniProt P0C1S8); assay: Binding affinity to wild-type human partial length WEE2 (M204 to K492 residues) expressed in bacterial expression system assessed as remaining unbound target protein level at 1000 nM by Kinomescan method relative to control
[5] = molecular target: Serine/threonine-protein kinase Nek2 (Homo sapiens) (UniProt P51955); assay: Binding affinity to wild-type human partial length NEK2 (M1 to K309 residues) expressed in bacterial expression system assessed as remaining unbound target protein level at 1000 nM by Kinomescan method relative to control
Serine/threonine-protein kinase Nek2 (Homo sapiens), sequence (P51955 whole entry, the tested form may be a part): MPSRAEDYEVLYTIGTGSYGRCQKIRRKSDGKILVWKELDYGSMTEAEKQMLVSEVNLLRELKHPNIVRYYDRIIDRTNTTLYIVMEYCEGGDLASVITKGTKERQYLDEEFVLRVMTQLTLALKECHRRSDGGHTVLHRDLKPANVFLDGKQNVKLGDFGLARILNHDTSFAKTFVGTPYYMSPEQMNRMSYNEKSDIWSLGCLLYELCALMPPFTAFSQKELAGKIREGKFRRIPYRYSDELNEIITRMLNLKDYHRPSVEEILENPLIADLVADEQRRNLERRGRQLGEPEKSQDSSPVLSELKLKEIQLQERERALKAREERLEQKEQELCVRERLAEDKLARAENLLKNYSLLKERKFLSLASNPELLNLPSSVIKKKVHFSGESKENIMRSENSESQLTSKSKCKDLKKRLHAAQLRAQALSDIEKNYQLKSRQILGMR

[6] = molecular target: Aurora kinase B (Homo sapiens) (UniProt Q96GD4); assay: Binding affinity to wild-type human partial length AURKB (D25 to A303 residues) expressed in mammalian expression system assessed as remaining unbound target protein level at 1000 nM by Kinomescan method relative to control
Aurora kinase B (Homo sapiens), sequence (Q96GD4 whole entry, the tested form may be a part): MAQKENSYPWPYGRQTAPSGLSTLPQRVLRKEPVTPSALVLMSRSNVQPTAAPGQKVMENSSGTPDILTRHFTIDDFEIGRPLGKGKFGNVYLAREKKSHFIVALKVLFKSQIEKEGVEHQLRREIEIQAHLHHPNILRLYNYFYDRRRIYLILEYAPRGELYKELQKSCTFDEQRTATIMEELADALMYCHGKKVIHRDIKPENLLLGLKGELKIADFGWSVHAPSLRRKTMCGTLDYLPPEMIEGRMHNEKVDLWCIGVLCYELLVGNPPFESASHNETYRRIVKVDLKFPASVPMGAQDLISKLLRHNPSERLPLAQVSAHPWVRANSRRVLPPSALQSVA
Procedure, shortened: (§2)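 Profiled in a KINOMEscan binding panel with the inhibitor at a single concentration of 1 μM. Binding to each kinase was read out as percent of control, relative to a DMSO control. Strong binders were defined as those with a percent control value below 1.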

[7] = molecular target: Phosphatidylinositol 4-kinase beta (Homo sapiens) (UniProt Q9UBF8); assay: Binding affinity to wild-type human full length PIK4CB (M1 to M828 residues) expressed in mammalian expression system assessed as remaining unbound target protein level at 1000 nM by Kinomescan method relative to control; procedure, shortened: as §2
[8] = molecular target: T1, Cyclin-dependent kinase 9 (Homo sapiens, UniProt P50750); assay: Inhibition of CDK9 in human HL60 cells assessed as decrease in phosphorylation at Thr 186 residues up to 3 uM after 2 hrs by immunoblotting analysis; type: cell-based
T1 sequence (P50750 whole entry): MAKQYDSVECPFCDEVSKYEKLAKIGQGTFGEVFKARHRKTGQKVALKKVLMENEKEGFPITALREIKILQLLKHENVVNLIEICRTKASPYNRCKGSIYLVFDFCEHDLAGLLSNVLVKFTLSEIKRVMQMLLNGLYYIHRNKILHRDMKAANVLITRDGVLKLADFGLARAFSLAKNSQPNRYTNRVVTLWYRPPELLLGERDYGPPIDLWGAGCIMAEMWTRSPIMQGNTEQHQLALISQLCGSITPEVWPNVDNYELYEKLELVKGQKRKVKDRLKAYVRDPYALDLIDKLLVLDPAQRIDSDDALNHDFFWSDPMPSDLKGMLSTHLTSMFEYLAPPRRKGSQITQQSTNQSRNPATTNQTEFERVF

[9] = Oral bioavailability in mouse at 10 mg/kg by LC-MS/MS analysis; type: ADME, organism-based; conditions: in vivo
[10] = molecular target: Serine/threonine-protein kinase DCLK3 (Homo sapiens) (UniProt Q9C098); assay: Binding affinity to wild-type human partial length DCAMKL3 (E140 to V628 residues) expressed in bacterial expression system assessed as remaining unbound target protein level at 1000 nM by Kinomescan method relative to control
Serine/threonine-protein kinase DCLK3 (Homo sapiens), sequence (Q9C098 whole entry, the tested form may be a part): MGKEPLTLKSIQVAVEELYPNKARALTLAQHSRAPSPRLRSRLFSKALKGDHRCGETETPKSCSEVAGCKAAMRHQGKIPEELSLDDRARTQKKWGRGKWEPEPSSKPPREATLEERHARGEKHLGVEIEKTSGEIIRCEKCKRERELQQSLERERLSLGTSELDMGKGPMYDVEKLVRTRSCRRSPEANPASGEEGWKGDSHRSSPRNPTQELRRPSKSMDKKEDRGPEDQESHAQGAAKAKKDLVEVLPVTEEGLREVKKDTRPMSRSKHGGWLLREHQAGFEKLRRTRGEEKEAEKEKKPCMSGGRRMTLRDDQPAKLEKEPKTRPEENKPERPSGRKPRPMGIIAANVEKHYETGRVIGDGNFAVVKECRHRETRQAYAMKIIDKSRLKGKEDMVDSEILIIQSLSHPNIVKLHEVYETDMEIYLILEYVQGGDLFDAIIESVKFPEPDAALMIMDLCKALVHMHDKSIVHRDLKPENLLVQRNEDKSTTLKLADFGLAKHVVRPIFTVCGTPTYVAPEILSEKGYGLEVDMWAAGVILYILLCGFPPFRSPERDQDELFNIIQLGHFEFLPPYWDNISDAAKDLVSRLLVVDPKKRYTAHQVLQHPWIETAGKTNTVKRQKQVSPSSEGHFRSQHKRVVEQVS

Homo sapiens = species on record: Homo sapiens; assay: Induction of apoptosis in human MEC1 cells assessed as decrease in MCL-1 level after 2 hrs by immunoblotting analysis; type: functional, cell-based
[11] = molecular target: Serine/threonine-protein kinase Chk1 (Homo sapiens) (UniProt O14757); assay: Binding affinity to wild-type human partial length CHEK1 (M1 to G289 residues) expressed in bacterial expression system assessed as remaining unbound target protein level at 1000 nM by Kinomescan method relative to control; procedure, shortened: as §1
Serine/threonine-protein kinase Chk1 (Homo sapiens), sequence (O14757 whole entry, the tested form may be a part): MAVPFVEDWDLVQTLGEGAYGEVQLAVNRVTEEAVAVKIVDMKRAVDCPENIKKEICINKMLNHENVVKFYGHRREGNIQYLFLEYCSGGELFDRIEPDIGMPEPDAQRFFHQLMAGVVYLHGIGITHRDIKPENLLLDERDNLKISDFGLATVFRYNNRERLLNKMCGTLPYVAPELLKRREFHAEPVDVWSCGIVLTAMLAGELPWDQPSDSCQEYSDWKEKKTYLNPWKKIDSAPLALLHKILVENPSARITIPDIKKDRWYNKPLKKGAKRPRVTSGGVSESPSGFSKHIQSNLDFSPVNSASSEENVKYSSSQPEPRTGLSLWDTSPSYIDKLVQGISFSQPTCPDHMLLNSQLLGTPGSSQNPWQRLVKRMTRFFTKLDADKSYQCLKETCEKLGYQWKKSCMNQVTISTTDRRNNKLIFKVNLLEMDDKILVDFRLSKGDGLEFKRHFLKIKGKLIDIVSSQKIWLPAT

[12] = molecular target: T1, Cyclin-dependent kinase 9; assay: Inhibition of CDK9 in human MEC1 cells assessed as decrease in phosphorylation at Thr 186 residues up to 3 uM after 2 hrs by immunoblotting analysis; type: cell-based
[13] = molecular target: Tyrosine-protein kinase Srms (Homo sapiens) (UniProt Q9H3Y6); assay: Binding affinity to wild-type human partial length SRMS (L208 to P488 residues) expressed in mammalian expression system assessed as remaining unbound target protein level at 1000 nM by Kinomescan method relative to control
[14] = molecular target: Serine/threonine-protein kinase 32B (Homo sapiens) (UniProt Q9NY57); assay: Binding affinity to wild-type human full length YANK2 (M1 to S414 residues) expressed in bacterial expression system assessed as remaining unbound target protein level at 1000 nM by Kinomescan method relative to control; procedure, shortened: as §2
Serine/threonine-protein kinase 32B (Homo sapiens), sequence (Q9NY57 whole entry, the tested form may be a part): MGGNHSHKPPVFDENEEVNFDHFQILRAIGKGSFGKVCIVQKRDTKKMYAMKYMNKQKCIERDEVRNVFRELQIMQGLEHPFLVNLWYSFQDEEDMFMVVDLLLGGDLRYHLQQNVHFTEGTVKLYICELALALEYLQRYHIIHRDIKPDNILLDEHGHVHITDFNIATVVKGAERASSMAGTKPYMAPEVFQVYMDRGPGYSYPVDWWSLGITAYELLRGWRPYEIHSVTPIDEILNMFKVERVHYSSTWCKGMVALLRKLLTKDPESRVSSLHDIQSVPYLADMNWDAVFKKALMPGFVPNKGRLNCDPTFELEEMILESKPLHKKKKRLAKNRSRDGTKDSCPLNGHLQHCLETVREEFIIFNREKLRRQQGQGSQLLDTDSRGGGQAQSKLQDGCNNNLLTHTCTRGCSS

[15] = molecular target: Serine/threonine-protein kinase 36 (Homo sapiens) (UniProt Q9NRP7); assay: Binding affinity to wild-type human partial length STK36 (M1 to T271 residues) expressed in bacterial expression system assessed as remaining unbound target protein level at 1000 nM by Kinomescan method relative to control
[16] = system: Tyrosine-protein kinase ABL1 (Homo sapiens), P00519 [M351T]; assay: Binding affinity to human phosphorylated ABL1 M351T mutant (S229 to K512 residues) expressed in mammalian expression system assessed as remaining unbound target protein level at 1000 nM by Kinomescan method relative to control
Procedure, shortened: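 Single-point competition binding screen across a panel of 468 kinases and mutants, with the inhibitor at 1 μM. Binding is read out as percent of a DMSO control, and targets below 1 percent control were classed as strong binders.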

[17] = molecular target: Serine/threonine-protein kinase PAK 3 (Homo sapiens) (UniProt O75914); assay: Binding affinity to wild-type human full length PAK3 (M1 to R544 residues) expressed in bacterial expression system assessed as remaining unbound target protein level at 1000 nM by Kinomescan method relative to control; procedure, shortened: as §2
[18] = system: Epidermal growth factor receptor (Homo sapiens), P00533 [UNDEFINED MUTATION]; assay: Binding affinity to human partial length EGFR L747-E749del/A750P mutant expressed in bacterial expression system assessed as remaining unbound target protein level at 1000 nM by Kinomescan method relative to control
Procedure, shortened: (§3)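 KINOMEscan competition-binding profiling across the panel of 468 kinases and mutants, with inhibitor tested at 1 μM. Binding is expressed as percent of control, with DMSO as the reference control.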

[19] = molecular target: Myosin light chain kinase 2, skeletal/cardiac muscle (Homo sapiens) (UniProt Q9H1R3); assay: Binding affinity to wild-type human partial length MYLK2 (D258 to K570 residues) expressed in bacterial expression system assessed as remaining unbound target protein level at 1000 nM by Kinomescan method relative to control
Procedure, shortened: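 KINOMEscan binding panel of 468 kinases/mutants. Inhibitor was tested at a single concentration of 1 μM. Binding is reported as percent of control, defined relative to a DMSO control.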

HL-60 = assay: Induction of apoptosis in human HL60 cells assessed as decrease in BCL-2 level up to 3 uM after 2 hrs by immunoblotting analysis; type: functional, cell-based
[20] = system: Serine/threonine-protein kinase B-raf (Homo sapiens), P15056 [V600E]; assay: Binding affinity to human partial length BRAF V600E mutant (S429 to E741 residues) expressed in mammalian expression system assessed as remaining unbound target protein level at 1000 nM by Kinomescan method relative to control; procedure, shortened: as §3

SMILES: COCCN[C@H]1CC[C@H](Nc2cc(-c3csc(NCC4(C#N)CCOCC4)n3)c(Cl)cn2)CC1
- Activity [1]: 95%
- Activity [2]: 21%
- Activity [3]: 86%
- Activity [4]: 100%
- Activity [5]: 100%
- Activity [6]: 100%
- Activity [7]: 100%
- inhibition [8]: inactive
- bioavailability [9]: 45%
- Activity [10]: 97%
- Activity (Homo sapiens): Dose-dependent effect
- Activity [11]: 91%
- inhibition [12]: inactive
- Activity [13]: 89%
- Activity [14]: 100%
- Activity [15]: 83%
- Activity [16]: 100%
- Activity [17]: 97%
- Activity [18]: 92%
- Activity [19]: 93%
- Activity (HL-60): inactive
- Activity [20]: 91%
